Measured values of several laboratories.
Each line is one published result; the experiments were not run side by side.

Compound | target or system | test | system | setting | measurement | result
CC1CCN(C(=O)/C=C/c2nn(CC3CCCC3)c3ncnc(N)c23)CC1 | FLO-1 | cell growth or viability, resazurin | – | 5 days | EC50 | > 30 µM
Cn1cc2c3c1C(=O)C(NCCc1ccc(O)cc1)=CC3=[N+](C)CC2 | Plasmodium falciparum | parasite growth, SYBR Green | W2 | blood stage | IC50 | 0.394 µM
O=C(/C=C/c1cn(Cc2cn(-c3ccnc4cc(Cl)ccc34)nn2)c2ccccc12)c1cc(OCc2ccccc2)cc(OCc2ccccc2)c1 | Plasmodium falciparum | parasite growth, SYBR Green | 3D7 | 10 µM, blood stage | inhibition | 49%
C=CC(=O)NC1CCN(c2ncc3ncnc(Nc4ccc(Oc5ccc6c(c5)ncn6C)c(C)c4)c3n2)CC1 | MDA-MB-453 | cell growth or viability | – | – | EC50 | 0.0352 µM
CCOC(Cn1nc(/C=C/C(=O)N2CCC(OC)CC2)c2cnc(NC)nc21)OCC | FLO-1 | cell growth or viability, resazurin | – | 5 days | EC50 | > 30 µM
COc1ccc(C(=O)/C=C/c2cn(Cc3cn(-c4ccnc5cc(Cl)ccc45)nn3)c3ccccc23)cc1OC | Plasmodium falciparum | parasite growth, SYBR Green | 3D7 | 5 µM, blood stage | inhibition | -4%
CNc1ncc2c(/C=C/C(=O)N3CCC(OC)CC3)nn(Cc3ccc(OC)cc3)c2n1 | FLO-1 | cell growth or viability, resazurin | – | 5 days | EC50 | 1.13 µM
COc1cccc(C(=O)/C=C/c2cn(Cc3cn(-c4ccnc5cc(Cl)ccc45)nn3)c3ccccc23)c1 | Plasmodium falciparum | parasite growth, SYBR Green | 3D7 | 5 µM, blood stage | inhibition | 2.88%
CNc1ncc2c(/C=C/C(=O)N3CCC(OC)CC3)nn(CC3CCCCC3)c2n1 | FLO-1 | cell growth or viability, resazurin | – | 5 days | EC50 | 7.15 µM
COCC(=O)N1CCCC(C(=O)NCc2nc(-c3ccccc3)cs2)C1 (racemic) | Plasmodium falciparum | parasite growth, SYBR Green | – | 72 h | EC50 | 0.15 µM
O=C(NO)c1ccc(CNc2nc3cccc(-c4ccc5c(c4)OCO5)n3n2)cc1 | NCI-H460 | cell growth or viability, SRB | – | – | GI50 | 0.68 µM
O=C1C=C2NCCc3c[nH]c(c32)C1=O | Plasmodium falciparum | parasite growth, SYBR Green | DD2 | blood stage | IC50 | 23.7 µM
O=C(/C=C/c1cn(Cc2cn(-c3ccnc4cc(Cl)ccc34)nn2)c2ccccc12)c1ccc(F)cc1 | Plasmodium falciparum | parasite growth, SYBR Green | 3D7 | 10 µM, blood stage | inhibition | 47.1%
O=C1C(NCCc2ccc(O)cc2)=CC2=NCCc3c[nH]c1c32 | Plasmodium falciparum | parasite growth, SYBR Green | DD2 | blood stage | IC50 | 0.291 µM
O=C(/C=C/c1cn(Cc2cn(-c3ccnc4cc(Cl)ccc34)nn2)c2ccccc12)c1ccc(Cl)cc1Cl | Plasmodium falciparum | parasite growth, SYBR Green | 3D7 | 5 µM, blood stage | inhibition | 4.87%
